{"data": "Assay results from different studies", "target": "Tyrosine-protein kinase Fgr (FGR, Homo sapiens, UniProt P09769)", "note": "Protocols differ between the studies behind these lines."}
{"Structure (SMILES)": "O=C(NCC1CCOCC1)c1n[nH]cc1NC(=O)c1c(F)cccc1F", "observed": "binding", "method": "competition with immobilised ligand", "concentration": "1 µM", "remaining binding [%]": 100}
{"Structure (SMILES)": "O=C(NCCCN1CCOCC1)c1ccc(Nc2nccc(-c3cc4ccccc4s3)n2)cc1", "observed": "cell-free assay", "method": "competition with immobilised ligand", "concentration": "1 µM", "remaining binding [%]": 79}
{"Structure (SMILES)": "CN([C@@H]1CCc2c(CC(=O)O)c3ccccc3n2C1)S(=O)(=O)c1ccc(F)cc1", "observed": "cell-free assay", "method": "competition with immobilised ligand", "concentration": "1 µM", "remaining binding [%]": 93}
{"Structure (SMILES)": "CN(CCCC(F)(F)F)c1nccc(-c2cnn3ncccc23)n1", "observed": "binding", "concentration": "1 µM", "remaining binding [%]": 85}
{"Structure (SMILES)": "Cc1noc([C@H]2C[C@@H](c3ccc(C(F)(F)F)cc3)CN(C(=O)N3CCS(=O)(=O)C3)C2)n1", "observed": "cell-free assay", "method": "competition with immobilised ligand", "concentration": "1 µM", "remaining binding [%]": 100}
{"Structure (SMILES)": "CN(C)c1nccc(-c2cnn3ncccc23)n1", "observed": "binding", "concentration": "1 µM", "remaining binding [%]": 100}
{"Structure (SMILES)": "O=C(NCCCN1CCOCC1)c1ccc(Nc2ncc(Cl)c(-c3ccc(Cl)s3)n2)cc1", "observed": "cell-free assay", "method": "competition with immobilised ligand", "concentration": "1 µM", "remaining binding [%]": 91}
{"Structure (SMILES)": "CNCc1ccccc1-c1csc([C@@H](C)Nc2nc(C)nc3cc(OC)c(OC)cc23)c1", "observed": "cell-free assay", "method": "competition with immobilised ligand", "concentration": "1 µM", "remaining binding [%]": 100}
{"Structure (SMILES)": "COc1cnc(Nc2cccc(S(N)(=O)=O)c2)nc1N1CCN(c2ccccc2)CC1", "observed": "binding", "method": "competition with immobilised ligand", "concentration": "1 µM", "remaining binding [%]": 95}
{"Structure (SMILES)": "CC1CCCN1c1nccc(-c2cnn3ncccc23)n1 (centres unmarked)", "observed": "binding", "concentration": "1 µM", "remaining binding [%]": 98}
{"Structure (SMILES)": "C[C@@H](c1ccc(-n2cnc3c(N)ncnc32)cc1)N1CCc2nn(C)c(Cc3ccccc3)c2C1=O", "observed": "binding", "method": "competition with immobilised ligand", "concentration": "0.1 µM", "remaining binding [%]": 81}
{"Structure (SMILES)": "C[C@@H]1CN(c2cc(-c3nn(C)c4ccc(OC5(C)CC5)cc34)ncn2)C[C@H](C)O1", "observed": "cell-free assay", "method": "competition with immobilised ligand", "concentration": "1 µM", "remaining binding [%]": 90}
{"Structure (SMILES)": "CN(C)c1ncc(F)c(-c2cnn3ncccc23)n1", "observed": "binding", "concentration": "1 µM", "remaining binding [%]": 88}
{"Structure (SMILES)": "COc1ncc2cc3ccccc3nc2c1C#N", "observed": "cell-free assay", "method": "competition with immobilised ligand", "concentration": "5 µM", "remaining binding [%]": 100}
{"Structure (SMILES)": "O=C(c1ccc(Nc2ncc(Cl)c(-c3cc4ccccc4s3)n2)cc1)N1CCC(N2CCCC2)CC1", "observed": "cell-free assay", "method": "competition with immobilised ligand", "concentration": "1 µM", "remaining binding [%]": 92}
{"Structure (SMILES)": "Cc1nccc(COC(=O)N2C[C@@H]3[C@@H](CNC(=O)c4ccc5[nH]nnc5c4)[C@@H]3C2)n1", "observed": "cell-free assay", "method": "competition with immobilised ligand", "concentration": "1 µM", "remaining binding [%]": 100}
{"Structure (SMILES)": "c1cnn2ncc(-c3ccnc(N4CCC45COC5)n3)c2c1", "observed": "binding", "concentration": "1 µM", "remaining binding [%]": 100}
{"Structure (SMILES)": "O=C(NCc1ncc(C(F)(F)F)cc1Cl)c1ccc2c(c1)C1(CCS(=O)(=O)CC1)[C@H](C1CC1)N2S(=O)(=O)c1ccc(F)cc1", "observed": "cell-free assay", "method": "competition with immobilised ligand", "concentration": "1 µM", "remaining binding [%]": 100}
{"Structure (SMILES)": "C[C@@H]1CCN(c2nccc(-c3cnn4ncccc34)n2)C1", "observed": "binding", "concentration": "1 µM", "remaining binding [%]": 100}
{"Structure (SMILES)": "CNC(=O)[C@@H]1CC[C@@H](n2c(-c3ccc4cnccc4c3)nc3ccc(C(=O)NCc4cccc(C(N)=O)c4)cc32)C1", "observed": "binding", "method": "competition with immobilised ligand", "concentration": "1 µM", "remaining binding [%]": 100}
